The values that follow come from ChEMBL document CHEMBL3585269, “Simple structural modifications confer cytotoxicity to allobetulin” (Bioorg Med Chem, 2015).

Experiment [1] can be described thus: Cytotoxicity against human 518A2 cells by SRB assay. The class given is functional, cell-based. As to conditions: Homo sapiens, 518A2; read-out: EC50. An outline of the steps:
(§1)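 Photometric sulforhodamine B (SRB) read-out after 96 h of compound treatment. EC50 values are averaged from three independent experiments, each run in triplicate, and reported with a 95% confidence interval. The assay has an upper cut-off.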
(In general: In SRB staining, fixed cells bind dye roughly in proportion to their protein.)

A further experiment concerns A549. As to the kind of experiment: Cytotoxicity against human A549 cells by SRB assay. Format: functional, cell-based. As to conditions: Homo sapiens, A549; read-out: EC50. An outline of the steps:
as §1

Experiment [2] is described as follows: Cytotoxicity against mouse NIH/3T3 cells by SRB assay. The class given is cell-based. Conditions: NIH3T3.
The subject of a further experiment is MCF7. In words: Cytotoxicity against human MCF7 cells by SRB assay. Format: functional, cell-based. Conditions: Homo sapiens, MCF7; read-out: EC50. The essentials:
as §1

The next experiment deals with A2780. In words: Cytotoxicity against human A2780 cells by SRB assay. Conditions: Homo sapiens, A2780; read-out: EC50. The class given is functional, cell-based. An outline of the steps: as §1
The subject of the next experiment is 8505C. As to the kind of experiment: Cytotoxicity against human 8505C cells by SRB assay. Format: functional, cell-based. Conditions: Homo sapiens, 8505C; read-out: EC50. The essentials: as §1
The next experiment relates to HT-29. As to the kind of experiment: Cytotoxicity against human HT-29 cells by SRB assay. The class given is functional, cell-based. Conditions: Homo sapiens, HT-29; read-out: EC50. The essentials: as §1

What is called EC50 is the midpoint of the concentration-response curve. With `CC1(C)CC[C@]23CC[C@]4(C)[C@H](CC[C@@H]5[C@@]6(C)CC[C@@H](N)C(C)(C)[C@@H]6CC[C@]54C)[C@H]2[C@H]1OC3`, the EC50 was 10.2 µM in experiment [1]; 12.6 µM in the experiment with A549; 15.9 µM in experiment [2]; 15.2 µM in the experiment on MCF7; 12.9 µM in the experiment with A2780; 15.5 µM in the experiment on 8505C. For the same compound, in the experiment with HT-29, the EC50 worked out at 6.8 µM.

As to `CC1(C)CC[C@]23CC[C@]4(C)[C@H](CC[C@@H]5[C@@]6(C)CC[C@H](N)C(C)(C)[C@@H]6CC[C@]54C)[C@H]2[C@H]1OC3`, the EC50 in experiment [1] came out at 5.4 µM; in the experiment on A549 it was 7.3 µM; in experiment [2], 7.3 µM; in the experiment on MCF7, 10.4 µM; in the experiment with A2780, 6.6 µM; in the experiment with 8505C it was 7.8 µM. Besides, the EC50 in the experiment with HT-29 is 6.2 µM.
